Tested on: MS2 coat protein
Assay: apparent Kd, MS2 coat protein; higher = weaker binding; RNA-MaP array; FMN 200 µM where present
Method in brief: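 Stalled E. coli RNA polymerase transcribed the designs on Illumina sequencing-chip clusters. SNAP-549-labelled MS2 coat protein was titrated from 0.7 or 1.5 nM, doubling to 3 µM, without and then with constant ligand, in 100 mM Tris-HCl pH 7.5, 80 mM KCl, 4 mM MgCl2, BSA, DTT, yeast tRNA and Tween-20. Per-cluster binding curves were fitted to green signal normalised to red-channel RNA signal and control-cluster median Fmax. The apparent Kd is the median of the filtered fits.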

[1] = designed as: OFF switch for flavin mononucleotide, no ligand
[2] = ligand present: flavin mononucleotide, designed as: OFF switch for flavin mononucleotide
[3] = designed as: ON switch for flavin mononucleotide, no ligand
[4] = ligand present: flavin mononucleotide, designed as: ON switch for flavin mononucleotide

Sequence	apparent Kd [1]	apparent Kd [2]	apparent Kd [3]	apparent Kd [4]
GGUACUCAAAGAGUACCAAUACGAACAUGAGGAUCACCCAUGUAGGAUAUGCUACUCACAGAGUAGCAGAAGGACAUGUGCCUA	20.8 nM	136 nM	–	–
UUGGAGUACGUAGGAUAUGUAGGAUAUUCCUACAUGAGGAUCACCCAUGUUAGCAUGGAAGAAGGACAGAAGGACGUGCUCCAU	–	–	1120 nM	15.1 nM
GGGUAGUGAGGAUAUCGUUGUUAGGAGGAGUAGGUAGGAGGCGAGAAGGCACAUGAGGAUCACCCAUGUAUGAA	26.8 nM	29 nM	–	–
GGAUAGGACAGAGGAUAUACGUGCUAGAGAUACUAGCAAAAUUUCCUCACAUGAGGAUCACCCAUGUAGAAGGCUGUCCUAGCG	15.7 nM	376 nM	–	–
UGAUACAUGAGGGUCUCCCAUGACAUGAGGAUCACCCAUGUGCAGGAUAUACGUGUGAUGAUAUAGUAGAAGGGCAGUCUAUGU	449 nM	537 nM	–	–
AAUACACAUGAGGAUCACCCAUGUCAGGAUAUGCGGAAUAAGACUUUGGUCGAUAAAUGUAGAAGGGACGUUUA	34.3 nM	33.4 nM	–	–
GAGUGGUUGGGAGGAUAUGCAUUGUUAUUAAAUGCAGAAGGUUUUAACAUGAGGAUCACCCAUGUAGGACUAUUCCUGUGUUUC	–	–	17.4 nM	14.6 nM
UCCUUGUUCUGAGGAUAUCCGCGGUUCCCAAAAGGAGAAGGCAGGACAUGAGGAUCACCCAUGUACCCAGAAAACGUGCAGAGU	9.85 nM	37.4 nM	–	–
CUUAUGUGAGGAUAUCAGUAGUAAUACAAUAGUAUUACUACUGAGAAGGCACAUGAGGAUCACCCAUGUUCCUU	28.1 nM	131 nM	–	–
CCCUCACAUGAGGAUCACCCAUGUCAGGAUAUUCAAAGCGCAAAUGCGCCAAAUGCAGGAAGAAGGGACGUGCC	15.1 nM	20.5 nM	–	–
AAGCCCUGAGGAUAUCCCAACUCGCACAUGAGGAUCACCCAUGUCCUUCUCUGGGCUUCGGGAGAAGGCAGGUCUC	90.3 nM	305 nM	–	–
CAUUAAUUGAUUAUUGUAUUUAUACAGGAUAUGUAACAUGAGGAUCACCCAUGUAUACAUGGGAAACAGAAGGGUAUUUAUAGA	31.9 nM	25.6 nM	–	–
ACGACGAAAGUCGAACGAUGUAGCAGAAGGACAUGAGGAUCACCCAUGUCAGCUGUAACAGCCAUGUAGGAUAUGCUACAUCGC	4.38 nM	5.45 nM	–	–
AUCCUGCGAGGAUAUACAUAGUGACGUCUGUUUGGUCUCAAACAUGAGGAUCACCCAUGUAGAAGGUGCGUCAC	66.3 nM	66.5 nM	–	–
CGUCCUCUAGUUAGGAUAUUGUCUCGGAUACGAAACAAGAAGGGACAUGAGGAUCACCCAUGUAAUGAGGACGA	29.2 nM	28.2 nM	–	–
GUCAGCUCGUGAGGAUAUACAACACUGCUUCGGAAGUGUAUUAAGAUCACAUGAGGAUCACCCAUGUAGAAGGCACGAGCUGAU	13.7 nM	225 nM	–	–
AAGAGUACAGGAUAUACAUGAGGAUCACCCAUGUGAAAAUUAAGUGGCGUACCACAAAGUAGAAGGGUACUGGA	22.4 nM	50.8 nM	–	–
GCGAAUUAGUGAGGAUAUACAUAAUUUAUAACUGUAGAAGGCACAAACCUCAAGACAUGAGGAUCACCCAUGUGGUAUUACGCU	112 nM	281 nM	–	–
GUCACCCGAUGAGGAUAUGCACAUGAGGAUCACCCAUGUGACCUCAUCGUGCCGGGAAGCCGGCUGCAGAAGGCAUUGAGGGAU	7.76 nM	7.25 nM	–	–
GACAAGGGAGGAUAUGCACAAGGGAUAUCUGACAUGCCGAUACAUGAGGAUCACCCAUGUAGAAGGCCCGAAUA	11.4 nM	18.3 nM	–	–
GCCAUCGUAUGAGGAUAUGGCACCGCAACGGUGCCAGAAGGCAUGUCAAUAGACAUGAGGAUCACCCAUGUGUUAUCGAUGGCA	–	–	153 nM	13.9 nM
UCCUCCGCAGGAUAUACAUGGGCGCCCGUCUUCAACCAUUAACAUGAGGAUCACCCAUGUAGAAGGGCGUCUCU	16.1 nM	15.5 nM	–	–
GAUUCACAUGAGGAUCACCCAUGUGAGGAUAUAGUGCAAGAGGUGGAUGCCCACCUCCCUAGAAGGCACACGGG	28.6 nM	24 nM	–	–
UGGUACUAGGGAGGAUAUGGGAAGAUACAUGAGGAUCACCCAUGUUUAAGAAUGCCGAGAGGCAACUAGAAGGCUCUAGUACCU	–	–	416 nM	18.4 nM

Sequence	apparent Kd [1]	apparent Kd [2]	apparent Kd [3]	apparent Kd [4]
GGGCUGUCAGGAUAUCCCGGGCCCGGGUAAAUUUGGGCCCGGGAGAAGGGACAUGAGGAUCACCCAUGUGGCCC	39.2 nM	40.5 nM	–	–
UUUAAACAUGAGGAUCACCCAUGUCGUUCAAAUCAAGGAUAUCAAGCGUAUGCGCACGCUUGAGAAGGUGAAGCUC	–	–	47.2 nM	135 nM
UUGGACGUCGUAGGAUAUGUAGGAUAUUCCUACAUGAGGAUCACCCAUGUUGACAUGGAAGAAGGAAAGAAGGACGAUGUCCAU	–	–	496 nM	303 nM
UGUCGGAGCAGAGGAUAUUACAUGAGGAUCACCCAUGUAUGAACCAAUACCUGGAAACAGCAAUGUAAGAAGGCUGCUCCGACA	12.5 nM	141 nM	–	–
AUCAGCUCGUCAGGAUAUACGUCACUGCGUCAGCAGUGUGGUAAGAUCACAUGAGGAUCACCCAUGUAGAAGGGACGAGCUGCU	14 nM	264 nM	–	–
UAUACUUACGAAGGAUAUGGUUACAUGAGGAUCACCCAUGUAUGUAUGUUGAUCGUGUAUCUUAACCAGAAGGUCGUCACUAUA	44.9 nM	56.5 nM	–	–
GGUACUCAAAGAGUACUUGGUCGAACAUGAGGAUCACCCAUGUAGGAUAUACGAAGCAAGAAGUAGUAGAAGGACGUGUGCAGC	12.4 nM	12.1 nM	–	–
AUGCUUCACACAGGAUAUACAUGAGGAUCACCCAUGUGUCCAAAGUAGCCGACACGAGCUACGCGGUAGAAGGGUGUGAAGCAU	18.6 nM	52.2 nM	–	–
GUCAGACGAGGAUAUAGAUUUGAUAACAUGAGGAUCACCCAUGUGAUCGAUAGAUCAGAUUUAGAAGGCGUCUGAC	410 nM	458 nM	–	–
AAUCGGGAGCAGAAGGCAUGUAAUAAGACAUGAGGAUCACCCAUGUAGUUAAGGCGAAAGCCGCAUGAGGAUAUGCUCCCGUAA	–	–	5.26 nM	4.99 nM
GGCUACGUUUCGUAGCAGCUAGGUGAGGAUAUUCAAUUUUUCACAUGAGGAUCACCCAUGUAUGUGAAGAAGGCGCCUAGAAAA	–	–	11.7 nM	4.83 nM
ACGCUUUGGGAGAAGGUACGUUAAAUUUUUUCCACAUGAGGAUCACCCAUGUAAGGAUAUCCCAUCGUUAAAUAGGCUACAGCA	8.92 nM	8.85 nM	–	–
GGGCCGCUACGCCGGCUCCACGCACAGGAUAUGCAGUUACAUGAGGAUCACCCAUGUGGCCAUGUGCAGAAGGGUGAUUCGCGA	–	–	78.7 nM	46.1 nM
AGAACAUGAGGAUCACCCAUGUAAAGAUCGGUUAAUAAGGGUGAGGAUAUGCUUAAAAUAAGGUAGCAGAAGGUACUUGGUACA	–	–	247 nM	345 nM
CGCCGCACCGGCCUGCGGCAGGGUCAGGAUAUACAUGAGGAUCACCCAUGUGAACGGUGCCCAAUGUAGAAGGGACGAAAAGAA	17.8 nM	39.5 nM	–	–
GGACAUUUACAGAAGGGCAAGUUAGAUCGUGGAUAACACGAUCUGACUUGCAGGAUAUGUUGAACAUGAGGAUCACCCAUGUCC	–	–	12.9 nM	10.8 nM
CCAUCGAGUGUGAGGAUAUGCUGGUCCUUGGAUCAGCAGAAGGCACAUGAGGAUCACCCAUGUGGAGACGGUGG	60.1 nM	286 nM	–	–
UGGUGAAGUGUAGGAUAUGGAGAUGGGUUUUGGCCAGAAGGACAUGAGGAUCACCCAUGUGGUAGAGGGUUGGUGGUAGCUCGU	62.4 nM	49.8 nM	–	–
AUAAUUUUAUAUAUCAUUUUAAUCAGAAGGCAUAACAUGAGGAUCACCCAUGUAUAUUAUAGUUAUGAGGAUAUGAUUUGGUUA	11.6 nM	10.9 nM	–	–
ACAUACGAUAGUAUGCCUGAGGGCAGAAGGCACAUGAGGAUCACCCAUGUAACGAUCUCUUCAAGUGAGGAUAUGUGCUCAUUG	49.8 nM	52.2 nM	–	–
AAUUAUUUACAGAAGGAGUAAGAUUUUGUAUUACUAGGAUAUGUUAACAUGAGGAUCACCCAUGUGUUUGUUGGUUUUUUAUGU	16.1 nM	14.8 nM	–	–
UUGGACGUCGUAGUAUAUGUAGGAUAUUCCUACAUGAGGAUCACCCAUGUUGACAUGGAAGAAGGACAGAAGGACGAUGUCCAU	–	–	144 nM	6.12 nM
UUAUGAGAGCAGGAUAUCUUAUUUUUUUUUUAUGGAGAAGGGCUCACAUGAGGAUCACCCAUGUGGUCCUAGAU	27.9 nM	54.4 nM	–	–
GAAUAUUCGUUGUACAUGAGGAUCACCCAUGUGACUUUACAUGAGGAUAUGGAUUCUAAUUGGAUCCAGAAGGCAUGAAUAUUC	–	–	171 nM	35 nM

From the EternaBench riboswitch data
